Test results reported in ChEMBL document CHEMBL5214907 (J Med Chem, 2021).

Biological target: Neuronal acetylcholine receptor; alpha9/alpha10 (Homo sapiens, UniProt Q9GZZ6+Q9UGM1)
Test: Inhibition of human alpha9alpha10 nAChR expressed in xenopus oocytes assessed as inhibition of Ach- induced response at -70 mV holding potential and measured for 1 to 5 days in presence of Ach stimulation by voltage-clamp based electrophysiological method
Format: cell-based, Oocyte
Procedure, shortened: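 Two-electrode voltage clamp on Xenopus oocytes expressing human α9α10, recorded 1–5 d after injection. Held at −70 mV at room temperature in Ca²⁺-containing ND-96. A 1 s pulse of 100 µM ACh was given every 60 s and peptide was flowed on. IC50 with 95% CI from 3–5 separate oocytes.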

Sequence of Neuronal acetylcholine receptor; alpha9/alpha10 (Q9UGM1 whole entry): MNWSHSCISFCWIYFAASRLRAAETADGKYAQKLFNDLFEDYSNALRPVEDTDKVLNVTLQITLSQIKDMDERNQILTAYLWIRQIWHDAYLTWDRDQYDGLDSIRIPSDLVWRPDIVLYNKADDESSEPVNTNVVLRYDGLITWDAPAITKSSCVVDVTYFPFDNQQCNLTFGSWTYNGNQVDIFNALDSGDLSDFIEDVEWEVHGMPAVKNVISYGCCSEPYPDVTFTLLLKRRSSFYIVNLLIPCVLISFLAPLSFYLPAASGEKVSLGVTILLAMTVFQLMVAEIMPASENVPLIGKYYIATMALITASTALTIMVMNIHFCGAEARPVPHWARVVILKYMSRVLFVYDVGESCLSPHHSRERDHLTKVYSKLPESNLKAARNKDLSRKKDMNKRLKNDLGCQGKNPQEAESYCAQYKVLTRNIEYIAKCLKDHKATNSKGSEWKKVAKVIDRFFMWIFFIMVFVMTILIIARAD
Sequence of Neuronal acetylcholine receptor; alpha9/alpha10 (Q9GZZ6 whole entry): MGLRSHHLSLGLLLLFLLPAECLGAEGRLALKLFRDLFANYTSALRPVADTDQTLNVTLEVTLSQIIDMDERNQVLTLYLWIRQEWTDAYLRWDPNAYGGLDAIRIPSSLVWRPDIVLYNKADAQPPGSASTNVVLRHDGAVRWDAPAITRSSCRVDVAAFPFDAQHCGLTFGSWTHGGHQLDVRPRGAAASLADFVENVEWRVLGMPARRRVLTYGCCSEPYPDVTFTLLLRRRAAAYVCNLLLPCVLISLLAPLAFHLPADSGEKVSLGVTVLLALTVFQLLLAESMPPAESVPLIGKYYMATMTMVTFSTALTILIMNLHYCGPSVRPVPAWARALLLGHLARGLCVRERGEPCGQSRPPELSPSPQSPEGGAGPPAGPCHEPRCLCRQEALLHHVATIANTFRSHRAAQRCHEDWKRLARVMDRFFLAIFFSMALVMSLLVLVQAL

## C[C@@H](O)[C@@H]1NC(=O)[C@H]2NC(=O)[C@H](NC(=O)CN)CSSC[C@H](NC(=O)[C@H](CCCNC(=N)N)NC(=O)[C@@H]3CCCN3C(=O)[C@H](CC(=O)O)NC1=O)C(=O)N[C@@H](CCCNC(=N)N)C(=O)N[C@@H](Cc1ccc(O)c(I)c1)C(=O)N[C@@H](CCCN)C(=O)N[C@H](C(=O)N[C@H](CC(=O)N[C@@H](CCCN)C(=O)O)Cc1ccc(O)cc1)CSSC2(C)C
  IC50: 0.34 nM

## C[C@@H](O)[C@@H]1NC(=O)[C@@H]2CSSC[C@@H](C(=O)N[C@@H](Cc3ccc(O)cc3)C(=O)O)NC(=O)[C@H](CCC(N)=O)NC(=O)[C@H](Cc3ccc(O)c(I)c3)NC(=O)[C@H](CCCNC(=N)N)NC(=O)[C@H](CSSC[C@@H](NC(=O)CN)C(=O)N2)NC(=O)[C@H](CCCNC(N)=O)NC(=O)[C@@H]2CCCN2C(=O)[C@H](CC(=O)O)NC1=O
  IC50: 1.4 nM

## C[C@@H](O)[C@@H]1NC(=O)[C@H]2NC(=O)[C@H](NC(=O)CN)CSSC[C@H](NC(=O)[C@H](CCCNC(=N)N)NC(=O)[C@@H]3CCCN3C(=O)[C@H](CC(=O)O)NC1=O)C(=O)N[C@@H](CCCNC(=N)N)C(=O)N[C@@H](Cc1ccc(O)c(I)c1)C(=O)N[C@@H](CCCN)C(=O)N[C@H](C(=O)N[C@H](CC(=O)N[C@@H](CCCCN)C(=O)O)Cc1ccc(O)cc1)CSSC2(C)C
  IC50: 0.36 nM

## C[C@@H](O)[C@@H]1NC(=O)[C@@H]2CSSC[C@@H](C(=O)N[C@@H](Cc3ccc(O)cc3)C(=O)O)NC(=O)[C@H](CCC(N)=O)NC(=O)[C@H](Cc3ccc(O)c(I)c3)NC(=O)[C@H](CCCNC(N)=O)NC(=O)[C@@H](NC(=O)[C@H](CCCNC(=N)N)NC(=O)[C@@H]3CCCN3C(=O)[C@H](CC(=O)O)NC1=O)C(C)(C)SSC[C@@H](NC(=O)CN)C(=O)N2
  IC50: > 1000 nM

## C[C@@H](O)[C@@H]1NC(=O)[C@H]2NC(=O)[C@H](NC(=O)CN)CSSC[C@H](NC(=O)[C@H](CCCNC(=N)N)NC(=O)[C@@H]3CCCN3C(=O)[C@H](CC(=O)O)NC1=O)C(=O)N[C@@H](CCCNC(=N)N)C(=O)N[C@@H](Cc1ccc(O)c(I)c1)C(=O)N[C@@H](CCCN)C(=O)N[C@H](C(=O)N[C@H](CC(=O)N[C@H](CCCNC(=N)N)C(=O)O)Cc1ccc(O)cc1)CSSC2(C)C
  IC50: 4 nM
